# Screening data as filed in PubChem BioAssay.
# Most compounds without a hit are left out; they make up all but 2.1% or so of the library.
# TRPML3 agonist: human mucolipin-3 channel agonism; HEK293 TRPML3-YFP, Fluo-8 calcium fluorescence; 100% = the carbachol control signal; activation, % at 3 µM; 0.29% of 220,000 active; AID 1448;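 active = activation above its plate's cutoff, the mean activation of the plate's test wells plus 3 SD, cut at about 12% in these data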;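 note: 0% = DMSO only wells and 100% = carbachol wells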
# Target sequence (Q8TDD5 whole entry, looked up): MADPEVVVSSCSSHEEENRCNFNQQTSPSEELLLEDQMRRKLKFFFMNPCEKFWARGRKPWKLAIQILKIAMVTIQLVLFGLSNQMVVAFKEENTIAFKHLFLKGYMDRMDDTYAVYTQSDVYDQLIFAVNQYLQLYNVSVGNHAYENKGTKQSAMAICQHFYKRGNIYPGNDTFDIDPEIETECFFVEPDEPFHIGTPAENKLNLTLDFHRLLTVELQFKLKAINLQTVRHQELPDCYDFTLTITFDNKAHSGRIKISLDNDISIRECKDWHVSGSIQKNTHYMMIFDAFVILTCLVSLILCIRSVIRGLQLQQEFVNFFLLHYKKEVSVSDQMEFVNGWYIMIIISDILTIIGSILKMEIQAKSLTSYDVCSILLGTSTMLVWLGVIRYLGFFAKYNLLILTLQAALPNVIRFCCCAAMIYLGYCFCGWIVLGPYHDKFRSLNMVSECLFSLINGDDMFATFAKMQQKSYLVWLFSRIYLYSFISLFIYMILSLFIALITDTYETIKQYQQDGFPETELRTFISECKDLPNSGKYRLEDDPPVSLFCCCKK
#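 Material: HEK293 cells stably carrying human TRPML3-YFP; compound dosing: single dose, 3 µM final nominal compound, 0.3% DMSO final; incubation: 1-h 37 °C dye load, 5-s basal, 120-s post-compound reads; technique: Fluo-8 intracellular calcium fluorescence, excitation 470-495 nm, emission 515-575 nm; read-out basis: percent activation from peak-to-basal fluorescence ratio, scaled between DMSO and carbachol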
# VIM-2 inhibitor: blocks Pseudomonas aeruginosa VIM-2 metallo-beta-lactamase | purified VIM-2, nitrocefin hydrolysis, epi-absorbance fluorescence | inhibition, % at 5.6 µM | 0.89% of 290,000 active | AID 1527;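 active = inhibition above the mean of all tested compounds plus 3 SD, cutoff set per screening run, cut at about 7.5% in these data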;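 note: red hydrolysis product quenches plate fluorescence so inhibitors raise well fluorescence; 0% = enzyme with DMSO and 100% = DMSO without enzyme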
# zfTRPN1 agonist: activates the zebrafish TRPN1 channel | AID 1424 | HEK293 zebrafish TRPN1-YFP, Fluo-8 calcium fluorescence; 100% = response to 87 µM carbachol | activation, % at 3 µM | 0.18% of 220,000 active;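 active = activation above its plate's cutoff, the mean activation of test wells on that plate plus 3 SD, cut at about 19% in these data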;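 note: 0% = DMSO alone and 100% = 87 µM carbachol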
#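 Material – zebrafish TRPN1-YFP in HEK293 cells · Doses – 3 µM single point · Schedule – dye 1 h 37 °C plus 30 min RT · Signal – Fluo-8 calcium fluorescence, excitation 470-495 nm, emission 515-575 nm · Read-out – % activation versus carbachol response · Control set – carbachol high, DMSO low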
# CRFR2-BP antag: CRF-BP/CRF-R2 complex antagonism | inhibition, % at 11.8 µM | 0.59% of 350,000 active | HEK293 CRF-R2/CRF-BP, CRF-induced calcium fluorescence;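 active = inhibition of the ligand-induced calcium signal above about 50% at the single tested concentration, limit read from the data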
# IMP-1 inh-1: inhibitors of Pseudomonas aeruginosa IMP-1 metallo-beta-lactamase; purified IMP-1, nitrocefin hydrolysis, epi-absorbance fluorescence; inhibition, % at 5.6 µM; 0.45% of 290,000 active; AID 1556;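 active = inhibition above the mean plus 3 SD of all compounds in the same screening run, cut at about 4.5% in these data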;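 note: 0% = IMP-1 with DMSO and 100% = DMSO wells lacking enzyme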
#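 Assay system: purified IMP-1; Quantity: IMP-1 0.2 nM before substrate addition; Medium: HEPES buffer pH 7.1 with ZnSO4 and Brij 35; Incubation: 15 min enzyme–compound preincubation, then 25 min nitrocefin reaction, 25 °C; Signal: fluorescence quenching readout, ex 480/em 530 nm; Controls: DMSO with and without IMP-1; Repeats: singlicate testing.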
# CRFR2-BP ag: agonists of human CRF-binding protein/CRF-R2 receptor complex | HEK293 CRF-R2/CRF-BP, calcium dye fluorescence (FLIPR); percent of saturating CRF peptide response | activation, % at 13.2 µM | 0.46% of 350,000 active | AID 588473;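 active = activation of at least 50%, plus an integration ratio under a set limit after plate pattern correction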;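 note: plate controls were neutral control wells without compound for no effect and CRF at EC100 for full effect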
# IMP-1 inh-2: blocks IMP-1 metallo-beta-lactamase in VIM-2 selectivity screen; shares compounds with VIM-2 inhibitor; purified IMP-1, nitrocefin hydrolysis, epi-absorbance fluorescence; inhibition, % at 5.6 µM; 1,300 tested, under 10 active; AID 1856; call rule not given here;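 note: 0% = enzyme with vehicle and 100% = vehicle without enzyme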
# VIM-2 FRET ctr: counter-screen for VIM-2 inhibitors: epi-absorbance artifacts via FRET; 23% of 1,300 active; shares compounds with VIM-2 inhibitor; purified VIM-2, CCF2 FRET substrate hydrolysis; AID 1857; inhibition, % at 5.6 µM;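 active = inhibition above the mean of all tested compounds plus 3 SD, cut at about 19% in these data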;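 note: 0% = VIM-2 plus DMSO and 100% = no enzyme wells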
# TEM-1 inh: TEM-1 inhibition, counter-screen for VIM-2 inhibitors; Purified TEM-1, nitrocefin hydrolysis, epi-absorbance fluorescence; 3% of 1,300 active; inhibition, % at 5.6 µM; shares compounds with VIM-2 inhibitor;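 active = inhibition above that campaign's mean inhibition plus 3 SD, cut at about 0.46% in these data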;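 note: 0% = TEM-1 with DMSO and 100% = TEM-1 with 100 µM potassium clavulanate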
# VIM-2 inh conf: confirmation of P. aeruginosa VIM-2 metallo-beta-lactamase inhibitors. shares compounds with VIM-2 inhibitor. purified VIM-2, nitrocefin hydrolysis, epi-absorbance. inhibition, % at 5.6 µM. 96% of 1,300 active;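 active = inhibition of the VIM-2 beta-lactamase enzyme above about 11% from the earlier first-round screen, limit read from the data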;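 note: 0% = VIM-2 with DMSO and 100% = buffer wells without enzyme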
# An asterisk follows results filed as active; / = not tested or not shown.
SMILES,TRPML3 agonist,VIM-2 inhibitor,zfTRPN1 agonist,CRFR2-BP antag,IMP-1 inh-1,CRFR2-BP ag,IMP-1 inh-2,VIM-2 FRET ctr,TEM-1 inh,VIM-2 inh conf
Cc1onc(-c2ccccc2)c1C(=O)NC(=S)NNC(=O)c1ccc(O)cc1O,0,-3,-2,-4,-3,0,/,/,/,/
Cc1cc(C)n(-c2ccc([N+](=O)[O-])cc2-c2nn[nH]n2)n1,1,26*,0,12,-2,-1,-3,53*,-5,33*
Cc1ccc(CNc2nc(C)nc3sc4c(c23)CCC4)cc1,-1,-2,-1,2,-2,-1,/,/,/,/
Cc1nnc2c(NC3CCCC3)nc3ccccc3n12,-1,12*,1,10,-2,-1,-3,-4,-5,23*
CCc1cc2c(CN3CCN(CC)CC3)cc(=O)oc2cc1O,0,21*,0,12,0,1,-4,-22,-6,25*
COc1ccc(NC(=O)c2ccc(-c3ccc([N+](=O)[O-])cc3)o2)cc1,0,-1,2,15,-3,-1,/,/,/,/
COc1ccc2ccccc2c1/C=N/NC(=O)c1cccc(Br)c1,1,-4,1,-67,-2,-1,/,/,/,/
CC(/C=N/NC(=S)Nc1cccc(S(=O)(=O)N(C)C)c1)c1ccccc1 (stereo not drawn),0,46*,-1,-25,-4,0,-2,67*,-3,52*
CCCCCCn1c(=O)n2n(c1=O)[C@@H]1CN(S(=O)(=O)c3ccc(C)cc3)C[C@]1(O)[C@@H](OC(=O)NCc1ccc(OC)c(OC)c1)C2,/,/,/,-1,/,1,/,/,/,/
CC1CCCN(c2c3c(nc4ccccc24)CCCC3)C1 (stereo not drawn),/,13*,/,-11,0,0,-3,2,-5,21*
Cc1nc(S/C(=C\c2ccc(-c3ccc(C(=O)O)c(Cl)c3)o2)C(=O)O)n[nH]1,0,16*,2,11,-5,6,-6,17*,-7,17*
COC(=O)/C(C#N)=C/c1cc(C)sc1C,0,-2,-1,17,-2,-2,/,/,/,/
CC(=O)N1N=C(c2ccc(C)cc2)CC1c1ccco1 (stereo not drawn),-1,4,-3,33,-1,-2,/,/,/,/
CC(C)c1ccc[n+](-c2nc([O-])sc2C=O)c1,0,0,3,1,0,-2,/,/,/,/
O=C(CCN1C(=O)/C(=C/c2ccccc2F)SC1=S)NCCCn1ccnc1,/,37*,/,-11,-1,1,-2,44*,-8,41*
CCN1CCN(c2ncc(C(=O)Nc3ccccc3C(=O)OC)c3ccccc23)CC1,1,18*,0,-11,-2,4,-4,3,-6,30*
O=C(CC1CCC1)Nc1cccc2c([N+](=O)[O-])cccc12,/,/,/,-1,/,-5,/,/,/,/
CCOC(=O)c1c(C)[nH]c(C(=O)COc2ccc3ccc(=O)oc3c2)c1C,/,/,/,-8,/,0,/,/,/,/
Cc1ccc2oc(=O)c3cc(C(=O)NCCCN4C(C)CCCC4C)sc3c2c1 (stereo not drawn),/,12*,/,-20,1,3,-3,3,-10,17*
O=C1C(=O)N(Cc2cccnc2)C(c2ccccn2)/C1=C(/O)c1ccc(F)cc1 (stereo not drawn),0,52*,0,-36,-3,4,-2,76*,-6,69*
C=CCSc1nc2c(C(=O)OCC)nnn2c2ccccc12,/,28*,/,11,-3,-3,-4,-4,-11,39*
Cc1c(C)c2ccc(OCC(=O)NCCCn3ccnc3)cc2oc1=O,/,21*,/,3,0,0,-4,-1,-6,32*
O=C(c1ccc(Br)o1)N1N=C(c2ccc(Cl)cc2)CC1c1ccco1 (stereo not drawn),/,12*,/,-6,-2,3,-2,30*,-2,19*
COC(=O)CC(NC(=O)c1ccc(C)cc1)c1ccccc1 (stereo not drawn),0,-6,-1,16,-3,0,/,/,/,/
Cn1cnc(S(=O)(=O)N2CCN(C(c3ccccc3)c3ccccc3)CC2)c1,/,1,/,-10,-1,-1,/,/,/,/
SMILES,TRPML3 agonist,VIM-2 inhibitor,zfTRPN1 agonist,CRFR2-BP antag,IMP-1 inh-1,CRFR2-BP ag,IMP-1 inh-2,VIM-2 FRET ctr,TEM-1 inh,VIM-2 inh conf
CCOC(=O)c1cnc2c(cnn2C)c1NCCCn1ccnc1,1,75*,1,-7,-1,1,-3,-10,-4,81*
NC(=O)c1ccccc1NC(=O)c1cc(S(=O)(=O)N2CCCCC2)ccc1N1CCOCC1,/,/,/,-9,/,1,/,/,/,/
CCCCOC(=O)c1cc(-c2ccc(/C=N/n3cnnc3)o2)ccc1Cl,0,22*,-1,8,-2,-3,0,-5,-6,54*
C=CCn1c2ccccc2c2nn(C)c(=S)nc21,/,14*,/,9,-1,-5,-4,0,-8,17*
CC(=O)Nc1ccc(NC(=O)CS(=O)(=O)c2cn(CC(=O)N3CCC(C)CC3)c3ccccc23)cc1,/,-1,/,-12,-2,2,/,/,/,/
CN(C)c1cc(Nc2cccc(O)c2)c([N+](=O)[O-])c2nonc12,0,2,0,1,-3,-6,/,/,/,/
O=C1CSC(=S)N1N=Cc1c(O)ccc2ccccc12,/,/,/,-86,/,49,/,/,/,/
O=c1c2ccccc2nnn1Cc1nnc(-c2ccccc2Br)o1,0,17*,0,-26,-2,-1,-2,21*,-3,13*
O=C(O)C1Sc2[nH]c(=O)sc2C2c3cc(Cl)ccc3OC(=O)C12 (stereo not drawn),1,14*,2,-7,-2,3,-1,41*,-8,29*
CC(Oc1ccc2c3c(c(=O)oc2c1)CCC3)C(=O)NC1CCN(Cc2ccccc2)CC1 (stereo not drawn),/,22*,/,-26,-3,2,-3,2,-6,31*
Cc1cccc(NC(=O)c2nc[nH]c2C(=O)N[C@@H](C)CO)c1,/,/,/,6,/,6,/,/,/,/
COc1cccc(/C=C/C(=O)NCc2ccc(S(N)(=O)=O)cc2)c1,0,-3,1,-2,-4,-2,/,/,/,/
COc1ccc(COC(=O)C2CCN(S(=O)(=O)c3ccc(OC)c(OC)c3)CC2)cc1,/,/,/,4,/,0,/,/,/,/
Cc1cc(Nc2cccc(Cl)c2Cl)n2ncnc2n1,/,2,/,6,0,-2,/,/,/,/
